According to ChEMBL document CHEMBL1157394, “Absolute configuration and antimicrobial activity of acylhomoserine lactones” (2008):
The source made the active and inactive calls. The rule behind the calls is not given here.

Tests used:
Assay type in all cases: functional
Bacillus subtilis = experiment: Antimicrobial activity against Bacillus subtilis CCT 0089 after 24 hrs by MTT method
Outline: (§1)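 Strain grown on solid nutrient broth slants at 30 °C for 24 h, then suspended in sterile water to 3 × 10⁸ cells/mL (McFarland). Suspension diluted into Mueller-Hinton medium in 96-well plates. Samples started from 1000 µg/mL stock in 20% aqueous DMSO and serially diluted twofold. Incubated 30 °C, 24 h; 0.025% MTT added. Purple wells scored as growth, yellow as inhibition. Run in duplicate; concentration range for growth inhibition reported.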

Staphylococcus aureus = experiment: Antimicrobial activity against Staphylococcus aureus CCT 1295 24 hrs by MTT method; outline: as §1
Bacillus cereus = experiment: Antimicrobial activity against Bacillus cereus CCT 4060 after 24 hrs by MTT method; outline: as §1

## CCCCCC(=O)CC(=O)NC1CCOC1=O (racemic)
Bacillus subtilis
  Activity: 62.5 µg/mL
Staphylococcus aureus
  Activity: 500 µg/mL
Bacillus cereus
  Activity: 62.5 µg/mL

## CCCCCCCCCC(=O)CC(=O)NC1CCOC1=O (racemic)
Bacillus subtilis
  Activity: 125 µg/mL
Staphylococcus aureus
  Activity: 500 µg/mL
Bacillus cereus
  Activity: 125 µg/mL

## CCCCCCC(=O)NC1CCOC1=O (racemic)
Bacillus subtilis
  Activity: 500 µg/mL
Staphylococcus aureus
  Activity: inactive
Bacillus cereus
  Activity: inactive

## CCCCCCCCCCCC(=O)CC(=O)NC1CCOC1=O (racemic)
Bacillus subtilis
  Activity: 250 µg/mL
Staphylococcus aureus
  Activity: 500 µg/mL
Bacillus cereus
  Activity: 500 µg/mL

## O=C(N[C@H](CO)[C@H](O)c1ccc([N+](=O)[O-])cc1)C(Cl)Cl [CHLORAMPHENICOL]
Bacillus subtilis
  Activity: 3.91 µg/mL
Staphylococcus aureus
  Activity: 7.81 µg/mL
Bacillus cereus
  Activity: 3.91 µg/mL
